# pIC50: −log10 of the molar value.
# Tests used:
# Staphylococcus aureus [1] = assay: Antimicrobial activity against Panton-valentine leucocidin-positive community-acquired methicillin-resistant Staphylococcus aureus N4090440 infected in human THP-1 cells assessed as bacterial count per mg of cell protein at low extracellular compound concentration after 24 hrs; type: functional
# Procedure, shortened: (§1)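 THP-1 human macrophages infected with S. aureus (postphagocytosis inoculum 1.5 × 10^6 to 3.0 × 10^6 CFU/mg cell protein), then incubated 24 h with increasing extracellular antibiotic concentrations. Change in log10 CFU/mg cell protein from the postphagocytosis inoculum, n = 3. Hill function fitted on log-transformed data. Low-concentration value (E0) and high-concentration value (Emax) are extrapolated. Where a pH is given, concentrations are expressed as multiples of the broth MIC at that pH.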
# Staphylococcus aureus [2] = assay: Antimicrobial activity against Panton-valentine leucocidin-positive community-acquired methicillin-resistant Staphylococcus aureus N4090440 infected in human THP-1 cells assessed as change in bacterial count after 24 hrs; type: functional, organism-based; conditions: N4090440, THP-1, 24 h; procedure, shortened: as §1
# Staphylococcus aureus [3] = assay: Antimicrobial activity against Panton-valentine leucocidin-positive community-acquired methicillin-resistant Staphylococcus aureus N4042228 infected in human THP-1 cells assessed as bacterial count per mg of cell protein at high extracellular compound concentration after 24 hrs at pH 5.5; type: functional; procedure, shortened: as §1
# Staphylococcus aureus [4] = assay: Antimicrobial activity against Panton-valentine leucocidin-positive community-acquired methicillin-resistant Staphylococcus aureus STA 228 infected in human THP-1 cells assessed as bacterial count per mg of cell protein at high extracellular compound concentration after 24 hrs at pH 5.5; type: functional; procedure, shortened: as §1
# Staphylococcus aureus [5] = assay: Bacteriostatic activity against hospital-acquired vancomycin-intermediate Staphylococcus aureus NRS126 infected in human THP-1 cells assessed as change in bacterial count after 24 hrs at pH 5.5; type: functional
# Staphylococcus aureus [6] = assay: Antimicrobial activity against methicillin-susceptible Staphylococcus aureus […] infected in human THP-1 cells assessed as change in bacterial count after 24 hrs at pH 5.5; type: functional, organism-based; conditions: THP-1, 24 h
# Procedure, shortened: (§2)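 THP-1 macrophages infected as described previously, with a postphagocytosis inoculum of 1.5 × 10⁶ to 3.0 × 10⁶ CFU/mg cell protein. Cells were exposed 24 h to increasing extracellular antibiotic concentrations. Response is the change in log10 CFU/mg protein from the inoculum (n = 3), fitted to a Hill function. E0 and Emax were extrapolated to infinitely low and high concentrations. EC50 and static concentration (graphical interpolation) are expressed as multiples of the broth MIC at pH 5.5 or 7.4.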
# Staphylococcus aureus [7] = assay: Antimicrobial activity against hospital-acquired methicillin-resistant Staphylococcus aureus ATCC 33592 infected in human THP-1 cells assessed as change in bacterial count after 24 hrs at pH 7.4; type: functional, organism-based; conditions: ATCC 33592, THP-1, 24 h; procedure, shortened: as §2
# Staphylococcus aureus [8] = assay: Antimicrobial activity against methicillin-resistant Staphylococcus aureus ATCC 33591 infected in human keratinocytes assessed as change in bacterial count after 24 hrs; type: functional, organism-based; conditions: ATCC 33591, 24 h
# Procedure, shortened: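 Primary human skin keratinocytes were grown in defined keratinocyte serum-free medium, infected with a postphagocytosis inoculum of 1.5 × 10⁶ to 3.0 × 10⁶ CFU/mg cell protein, then exposed 24 h to increasing extracellular antibiotic concentrations. Change in log10 CFU/mg protein from the inoculum was fitted to a Hill equation with slope 1. E0 and Emax were extrapolated to infinitely low and high concentrations, in total drug mg/liter.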
# MecA [9] = target: T1, MecA (Staphylococcus aureus, UniProt Q7DHH4); assay: Binding affinity to Staphylococcus aureus ATCC […] PBP2a by Western blotting at pH 5.5 in presence of 100 uM Bocillin FL
# T1 sequence (Q7DHH4 whole entry): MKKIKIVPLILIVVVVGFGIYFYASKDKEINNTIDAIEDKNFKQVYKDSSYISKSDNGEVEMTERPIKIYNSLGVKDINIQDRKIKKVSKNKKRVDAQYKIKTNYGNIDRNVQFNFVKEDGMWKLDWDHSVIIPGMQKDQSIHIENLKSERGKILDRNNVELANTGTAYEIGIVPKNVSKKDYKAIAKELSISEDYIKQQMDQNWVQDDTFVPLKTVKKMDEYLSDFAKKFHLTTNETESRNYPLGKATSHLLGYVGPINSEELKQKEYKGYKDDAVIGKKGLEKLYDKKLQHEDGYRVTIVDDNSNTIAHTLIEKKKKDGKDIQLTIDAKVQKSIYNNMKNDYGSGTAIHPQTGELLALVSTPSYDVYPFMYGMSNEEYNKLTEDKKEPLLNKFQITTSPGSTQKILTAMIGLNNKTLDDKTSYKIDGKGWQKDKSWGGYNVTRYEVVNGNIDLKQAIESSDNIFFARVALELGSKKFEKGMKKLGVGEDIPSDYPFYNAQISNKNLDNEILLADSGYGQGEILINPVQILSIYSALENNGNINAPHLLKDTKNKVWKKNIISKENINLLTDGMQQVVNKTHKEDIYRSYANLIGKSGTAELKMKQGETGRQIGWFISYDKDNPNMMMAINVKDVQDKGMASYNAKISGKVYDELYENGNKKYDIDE
# Procedure, shortened: (§3)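 Soluble truncated PBP 2a (ΔM1-Y23) was expressed in E. coli Rosetta 2(DE3) and purified. It was preincubated 25 min at 37°C with increasing cephalosporin concentrations, then 100 μM Bocillin FL was added for 25 min at 37°C at pH 5.5 or 7.4. Samples were run on SDS-PAGE and blotted with anti-bodipy antibody plus HRP secondary. Bands were detected by chemiluminescence and quantified by densitometry.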
# MecA [10] = target: T1, MecA; assay: Binding affinity to Staphylococcus aureus ATCC […] PBP2a by Western blotting at pH 7.4 in presence of 100 uM Bocillin FL; procedure, shortened: as §3
# Staphylococcus aureus [11] = assay: Antimicrobial activity against methicillin-susceptible Staphylococcus aureus […] infected in human THP-1 cells assessed as bacterial count per mg of cell protein at high extracellular compound concentration after 24 hrs; type: functional
# Procedure, shortened: (§4)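 Human THP-1 macrophage-like cells were infected with S. aureus to a postphagocytosis inoculum of 1.5 × 10^6 to 3.0 × 10^6 CFU/mg cell protein. Cells were then exposed 24 h to increasing extracellular antibiotic concentrations. Response was the log10 CFU change per mg protein from the postphagocytosis inoculum, n = 3. A Hill function was fitted on log-transformed axes. E0 and Emax were extrapolated to infinitely low and high concentrations. Cs was read by graphical interpolation. Concentrations were expressed as multiples of the broth MIC at pH 5.5 or pH 7.4.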
# Staphylococcus aureus [12] = assay: Antimicrobial activity against methicillin-susceptible Staphylococcus aureus ATCC 11632 infected in human THP-1 cells assessed as change in bacterial count after 24 hrs; type: functional, organism-based; conditions: ATCC 11632, THP-1, 24 h; procedure, shortened: as §2
# Staphylococcus aureus [13] = assay: Antimicrobial activity against hospital-acquired methicillin-resistant Staphylococcus aureus ATCC 33591 infected in human THP-1 cells assessed as bacterial count per mg of cell protein at low extracellular compound concentration after 24 hrs; type: functional; procedure, shortened: as §2
# Staphylococcus aureus [14] = assay: Antimicrobial activity against hospital-acquired methicillin-resistant Staphylococcus aureus ATCC 33592 infected in human THP-1 cells assessed as change in bacterial count after 24 hrs; type: functional, organism-based; conditions: ATCC 33592, THP-1, 24 h; procedure, shortened: as §2
# Staphylococcus aureus [15] = assay: Antimicrobial activity against hospital-acquired vancomycin-intermediate Staphylococcus aureus NRS18 infected in human THP-1 cells assessed as bacterial count per mg of cell protein at low extracellular compound concentration after 24 hrs; type: functional; procedure, shortened: as §4
smiles,measurement,setting,value
Nc1nc(/C(=N/O)C(=O)N[C@@H]2C(=O)N3C(C(=O)O)=C(/C=C4\CCN([C@@H]5CCNC5)C4=O)CS[C@H]23)ns1 [CEFTOBIPROLE],log10cfu,Staphylococcus aureus [1],3.39
same,EC50,Staphylococcus aureus [2],0.08 µg/mL
same,log10cfu,Staphylococcus aureus [3],-1.02
same,log10cfu,Staphylococcus aureus [4],-1.02
same,Activity,Staphylococcus aureus [5],1.97 multiples of MIC
same,EC50,Staphylococcus aureus [6],0.41 × MIC
same,EC50,Staphylococcus aureus [7],0.28 ×MIC
same,EC50,Staphylococcus aureus [8],1.08 µg/mL
same,pIC50,MecA [9],5.72
same,pIC50,MecA [10],5.10
same,log10cfu,Staphylococcus aureus [11],-1.15
same,EC50,Staphylococcus aureus [12],0.205 µg/mL
same,log10cfu,Staphylococcus aureus [13],2.47
same,EC50,Staphylococcus aureus [14],1.23 µg/mL
same,log10cfu,Staphylococcus aureus [15],2.83
